Measurements reported in paper PMC9050788 (European Journal of Drug Metabolism and Pharmacokinetics, 2022).
Entries after “also recorded” stand apart in the source; their conditions may differ.

Tests used:
[1] = Single vs multiple-dose; type: in vivo, human; conditions: for Contribution to the total active moiety (unbound, adjusted for relative potencies): at steady state with 200 mg QD dosing; for Mean (SD) plasma concentration: abrocitinib 200 mg once daily
[2] = after a single oral dose of abrocitinib; ref data on file; cited from earlier work
[3] = tested on: organic anion transporter 3 (OAT3); conditions: in vitro transporter profiling; ref data on file; cited from earlier work
[4] = Phase I DDI study of abrocitinib with probenecid; type: in vivo, human
[5] = plasma protein binding; ref data on file; cited from earlier work
[6] = Phase I DDI study of abrocitinib with rifampin; type: in vivo, human
[7] = Phase I DDI study of abrocitinib with fluvoxamine; type: in vivo, human
[8] = population analyses; ref data on file; cited from earlier work
[9] = tested on: CYP3A4; conditions: data on file; cited from earlier work
[10] = tested on: CYP2C9; conditions: data on file; cited from earlier work
[11] = tested on: cytochrome P450 (CYP) 2C19; conditions: CYP2C19; data on file; cited from earlier work
[12] = cited from earlier work
[13] = Phase I DDI study of abrocitinib with fluconazole; type: in vivo, human
[14] = tested on: CYP2B6; conditions: data on file; cited from earlier work
[15] = Safety across the three phase I DDI studies; type: in vivo, human; conditions: all three studies, healthy volunteers
In short: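 Safety population comprised all subjects receiving at least one dose of study medication. Adverse events were summarised descriptively.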

[16] = with probenecid vs abrocitinib alone, active moiety unbound
[17] = Probenecid 1000 mg BID (n = 12)
[18] = Abrocitinib 100 mg single dose (n = 12), fluvoxamine study
[19] = Abrocitinib 100 mg single dose + fluvoxamine 50 mg QD (n = 12)
[20] = with fluvoxamine vs abrocitinib alone, active moiety unbound
[21] = Abrocitinib 100 mg single dose (n = 12), rifampin study
[22] = Abrocitinib 200 mg single dose + Rifampin 600 mg QD (n = 12)
[23] = with rifampin vs abrocitinib alone, active moiety unbound
[24] = Abrocitinib 100 mg single dose (n = 12), probenecid study
[25] = Abrocitinib 200 mg single dose + Probenecid 1000 mg BID (n = 12)
[26] = Abrocitinib 100 mg single dose (n = 12), fluconazole study
[27] = Abrocitinib 100 mg single dose + fluconazole 200 mg QD (n = 12)
[28] = with fluconazole vs abrocitinib alone, active moiety unbound

Question: Which “Contribution to the total active moiety (unbound, adjusted for relative potencies)” value [1] does the source give for `CC(O)CS(=O)(=O)N[C@H]1C[C@@H](N(C)c2ncnc3[nH]ccc23)C1` (stereo partly shown) [M2] here?
Answer: ~ 30%

Question: What about the “Share of circulating species” value [2] of the same compound?
Answer: 12%

Question: What about the “Substrate of OAT3” value [3] of the same compound?
Answer: substrates; also recorded: in part a substrate

Question: What about the “Increase in AUCinf” value [4, 16] of the same compound?
Answer: 2.2 fold

Question: What about the “Increase in Cmax” value [4, 16] of the same compound?
Answer: 1.3 fold

Question: What about the “Fraction unbound in plasma (fu)” value [5] of the same compound?
Answer: 0.71

Question: What does the source list for `CN(c1ncnc2[nH]ccc12)[C@H]1C[C@@H](NS(=O)(=O)CCCO)C1` [M1]?
Answer: Contribution to the total active moiety (unbound, adjusted for relative potencies) [1]: ~ 10%; Share of circulating species [2]: 11%; Substrate of OAT3 [3]: substrates; also recorded: in part a substrate; Increase in Cmax [4, 16]: 1.4 fold; Fraction unbound in plasma (fu) [5]: 0.63

Question: Which results are given for `CO[C@H]1/C=C/O[C@@]2(C)Oc3c(C)c(O)c4c(O)c(c(/C=N/N5CCN(C)CC5)c(O)c4c3C2=O)NC(=O)/C(C)=C\C=C\[C@H](C)[C@H](O)[C@@H](C)[C@@H](O)[C@@H](C)[C@H](OC(C)=O)[C@@H]1C` [Rifampin, reference compound]?
Answer: Subjects with TEAEs ([6]; Rifampin 600 mg QD (n = 12)): 10 (83.3) n (%); Subjects with TRAEs ([6]; Rifampin 600 mg QD (n = 12)): 10 (83.3) n (%)

Question: With `CCCN(CCC)S(=O)(=O)c1ccc(C(=O)O)cc1` [Probenecid, reference compound] as the compound, how does the “Subjects with TEAEs” value [4, 17] read?
Answer: 2 (16.7) n (%)

Question: And the “Subjects with TRAEs” value [4, 17]?
Answer: 2 (16.7) n (%)

Question: Which results are given for `CCCS(=O)(=O)N[C@H]1C[C@@H](N(C)c2ncnc3[nH]ccc23)C1` [Abrocitinib, N-{cis-3-[Methyl(7H-pyrrolo[2,3-d]pyrimidin-4-yl)amino]cyclobutyl}propane-1-sulfo namide]?
Answer: Mean (SD) plasma concentration ([1]; before dosing on Day 2): 9.16 (7.96) ng/mL; Mean (SD) plasma concentration ([1]; before dosing on Day 3): 15.01 (21.38) ng/mL; Mean (SD) plasma concentration ([1]; before dosing on Day 4): 14.95 (15.88) ng/mL; concentration at 24 h ([1]; human, plasma, oral, 200 mg): 11.3 ng/mL; Time to steady-state plasma concentrations ([1]; once-daily administration, achieved by Day 3 of dosing): ≤ 48 h; Subjects with TEAEs [7, 18]: 3 (25.0) n (%); Subjects with TRAEs [7, 18]: 3 (25.0) n (%); Subjects with TEAEs [7, 19]: 6 (50.0) n (%); Subjects with TRAEs [7, 19]: 3 (25.0) n (%); Increase in AUCinf [7, 20]: 2.8 fold; Increase in Cmax [7, 20]: 1.8 fold; Share of circulating species [2]: 26%; Sex-related differences in pharmacokinetics [8]: no sex-related differences; Subjects with TEAEs [6, 21]: 2 (16.7) n (%); Subjects with TRAEs [6, 21]: 2 (16.7) n (%); Subjects with TEAEs [6, 22]: 4 (33.3) n (%); Subjects with TRAEs [6, 22]: 4 (33.3) n (%); Decrease in AUCinf [6, 23]: 87.6%; Decrease in Cmax [6, 23]: 79.1%; Substrate of OAT3 [3]: not a substrate; Contribution to abrocitinib metabolism [9]: 11%; Subjects with TEAEs [4, 24]: 6 (50.0) n (%); Subjects with TRAEs [4, 24]: 2 (16.7) n (%); Subjects with TEAEs [4, 25]: 5 (41.7) n (%); Subjects with TRAEs [4, 25]: 4 (33.3) n (%); Increase in Cmax [4, 16]: 1.2 fold; Contribution to abrocitinib metabolism [10]: 30%; Contribution to abrocitinib metabolism [11]: 53%; Parent drug excreted unchanged in the urine [12]: 1.0–4.4%; Subjects with TEAEs [13, 26]: 2 (16.7) n (%); Subjects with TRAEs [13, 26]: 2 (16.7) n (%); Subjects with TEAEs [13, 27]: 7 (58.3) n (%); Subjects with TRAEs [13, 27]: 6 (50.0) n (%); Increase in AUCinf [13, 28]: 4.8 fold; Increase in Cmax [13, 28]: 1.9 fold; Contribution to abrocitinib metabolism [14]: 6%; Serious or severe adverse events [15]: No serious or severe adverse events
